{"source": "ChEMBL document CHEMBL1143668", "about": "“Reversal of P-glycoprotein-mediated multidrug resistance by sipholane triterpenoids” (J Nat Prod, 2007)", "assay_type_in_all_cases": "functional, cell-based", "key": {"[1]": {"assay": "Cytotoxicity against KB-C2 cells overexpressing P-gp after 68 hrs by MTT assay", "details": "Homo sapiens, KB-C2, 68 h", "procedure,_shortened": "(§1)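 Human epidermoid carcinoma KB-3-1 (parental) and sublines: KB/MRP1 (MRP1 cDNA-transfected), KB-CV60 (kept in 1 μg/mL cepharanthine + 60 ng/mL vincristine), KB-C2 (kept in 2 μg/mL colchicine). DMEM with 10% bovine serum, 37 °C, 5% CO₂. Seeded at 4×10^4 (KB-3-1), 5×10^4 (KB/MRP1) or 7.5×10^4 cells/mL (KB-CV60, KB-C2). Compound dilution series for 68 h, then MTT 4 h. Formazan dissolved in DMSO, A570. IC50 from survival curves by the Bliss method.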"}, "[2]": {"assay": "Cytotoxicity against KB-3-1 cells after 68 hrs by MTT assay", "details": "Homo sapiens, KB 3-1, 68 h", "procedure,_shortened": "as §1"}, "KB": {"system": "KB", "assay": "Cytotoxicity against KB cells expressing MRP1 after 68 hrs by MTT assay", "details": "Homo sapiens", "procedure,_shortened": "as §1"}, "[3]": {"assay": "Cytotoxicity against KB-CV60 cells expressing MRP1 after 68 hrs by MTT assay", "details": "Homo sapiens, KB-CV60, 68 h", "procedure,_shortened": "as §1"}, "[4]": {"assay": "Reversal of P-gp-mediated multidrug resistance to Cytotoxicity of colchicine against human KB-C2 cells at 5 uM after 68 hrs by MTT assay", "details": "KB-C2, 68 h", "procedure,_shortened": "(§2)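 KB-3-1 seeded at 4×10^4 cells/mL, KB-C2 at 7.5×10^4 cells/mL (KB-C2 kept in 2 μg/mL colchicine). MTT added for 4 h, DMSO solubilization, A570. IC50 by the Bliss method. Fold-resistance = IC50 / colchicine IC50 in KB-3-1. Mean ± SD, three independent experiments in triplicate.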"}, "KB 3-1": {"system": "KB 3-1", "assay": "Reversal of P-gp-mediated multidrug resistance to Cytotoxicity of colchicine against human KB-3-1 cells at 5 uM after 68 hrs by MTT assay", "details": "KB 3-1, 68 h", "procedure,_shortened": "as §2"}}}
{"smiles": "CC1(C)C(CC[C@@H]2[C@@]3(C)CC[C@@H](O)C(C)(C)O[C@@H]3CC[C@]2(C)O)C(C=O)=CCC2C1CC[C@@]2(C)O", "note": "(stereo partly drawn)", "values": [{"measurement": "IC50", "setting": "[1]", "result": "> 50", "unit": "µM"}, {"measurement": "IC50", "setting": "[2]", "result": "> 50", "unit": "µM"}, {"measurement": "IC50", "setting": "KB", "result": "> 50", "unit": "µM"}, {"measurement": "IC50", "setting": "[3]", "result": "> 50", "unit": "µM"}, {"measurement": "IC50", "setting": "[4]", "result": 2.85, "unit": "µM"}, {"measurement": "IC50", "setting": "KB 3-1", "result": 0.005, "unit": "µM"}]}
{"smiles": "CC1(C)O[C@@H]2CC[C@](C)(O)[C@H](CCC3C(C=O)=CCC4C(CC[C@@]4(C)O)C3(C)C)[C@@]2(C)CCC1=O", "note": "(stereo partly drawn)", "values": [{"measurement": "IC50", "setting": "[1]", "result": "> 50", "unit": "µM"}, {"measurement": "IC50", "setting": "[2]", "result": "> 50", "unit": "µM"}, {"measurement": "IC50", "setting": "KB", "result": "> 50", "unit": "µM"}, {"measurement": "IC50", "setting": "[3]", "result": "> 50", "unit": "µM"}, {"measurement": "IC50", "setting": "[4]", "result": 6.32, "unit": "µM"}, {"measurement": "IC50", "setting": "KB 3-1", "result": 0.0056, "unit": "µM"}]}
{"smiles": "CC1(C)C(CC[C@@H]2[C@@]3(C)CC[C@@H](O)C(C)(C)O[C@@H]3CC[C@]2(C)O)C(CO)=CCC2C1CC[C@@]2(C)O", "note": "(stereo partly drawn) [28-HYDROXYSIPHOLENOL A]", "values": [{"measurement": "IC50", "setting": "[1]", "result": "> 50", "unit": "µM"}, {"measurement": "IC50", "setting": "[2]", "result": "> 50", "unit": "µM"}, {"measurement": "IC50", "setting": "KB", "result": "> 50", "unit": "µM"}, {"measurement": "IC50", "setting": "[3]", "result": "> 50", "unit": "µM"}, {"measurement": "IC50", "setting": "[4]", "result": 5.07, "unit": "µM"}, {"measurement": "IC50", "setting": "KB 3-1", "result": 0.0059, "unit": "µM"}]}
{"smiles": "CC1(C)O[C@@H]2CC[C@](C)(O)[C@H](CC[C@@]34O[C@]3(C)[C@H](O)CC3C(CC[C@@]3(C)O)C4(C)C)[C@@]2(C)CC[C@H]1O", "note": "(stereo partly drawn) [SIPHOLENOL I]", "values": [{"measurement": "IC50", "setting": "[1]", "result": "> 50", "unit": "µM"}, {"measurement": "IC50", "setting": "[2]", "result": "> 50", "unit": "µM"}, {"measurement": "IC50", "setting": "KB", "result": "> 50", "unit": "µM"}, {"measurement": "IC50", "setting": "[3]", "result": "> 50", "unit": "µM"}, {"measurement": "IC50", "setting": "[4]", "result": 2.87, "unit": "µM"}, {"measurement": "IC50", "setting": "KB 3-1", "result": 0.0086, "unit": "µM"}]}
{"smiles": "CC1=C(CC[C@@H]2[C@@]3(C)CC[C@@H](O)C(C)(C)O[C@@H]3CC[C@]2(C)O)[C@](C)(C/C=C/C(C)(C)O)[C@H](O)CC1", "note": "[SIPHONELLINOL C]", "values": [{"measurement": "IC50", "setting": "[1]", "result": "> 50", "unit": "µM"}, {"measurement": "IC50", "setting": "[2]", "result": "> 50", "unit": "µM"}, {"measurement": "IC50", "setting": "KB", "result": "> 50", "unit": "µM"}, {"measurement": "IC50", "setting": "[3]", "result": "> 50", "unit": "µM"}, {"measurement": "IC50", "setting": "[4]", "result": 1.48, "unit": "µM"}, {"measurement": "IC50", "setting": "KB 3-1", "result": 0.0078, "unit": "µM"}]}
{"smiles": "CC1=CCC2C(CC[C@@]2(C)O)C(C)(C)C1CC[C@@H]1[C@@]2(C)CCC(=O)C(C)(C)O[C@@H]2CC[C@]1(C)O", "note": "(stereo partly drawn) [SIPHOLENONE A]", "values": [{"measurement": "IC50", "setting": "[1]", "result": "> 50", "unit": "µM"}, {"measurement": "IC50", "setting": "[2]", "result": "> 50", "unit": "µM"}, {"measurement": "IC50", "setting": "KB", "result": "> 50", "unit": "µM"}, {"measurement": "IC50", "setting": "[3]", "result": "> 50", "unit": "µM"}, {"measurement": "IC50", "setting": "[4]", "result": 0.93, "unit": "µM"}, {"measurement": "IC50", "setting": "KB 3-1", "result": 0.0052, "unit": "µM"}]}
{"smiles": "CC1(C)O[C@@H]2CC[C@](C)(O)[C@H](CCC3C(CO)=CCC4C(CC[C@@]4(C)O)C3(C)C)[C@@]2(C)CCC1=O", "note": "(stereo partly drawn)", "values": [{"measurement": "IC50", "setting": "[1]", "result": "> 50", "unit": "µM"}, {"measurement": "IC50", "setting": "[2]", "result": "> 50", "unit": "µM"}, {"measurement": "IC50", "setting": "KB", "result": "> 50", "unit": "µM"}, {"measurement": "IC50", "setting": "[3]", "result": "> 50", "unit": "µM"}, {"measurement": "IC50", "setting": "[4]", "result": 6, "unit": "µM"}, {"measurement": "IC50", "setting": "KB 3-1", "result": 0.0063, "unit": "µM"}]}
{"smiles": "CC1=CCC2C(CC[C@@]2(C)O)C(C)(C)C1CC[C@@H]1[C@@]2(C)CC[C@@H](O)C(C)(C)O[C@@H]2CC[C@]1(C)O", "note": "(stereo partly drawn) [SIPHOLENOL A]", "values": [{"measurement": "IC50", "setting": "[1]", "result": "> 50", "unit": "µM"}, {"measurement": "IC50", "setting": "[2]", "result": "> 50", "unit": "µM"}, {"measurement": "IC50", "setting": "KB", "result": "> 50", "unit": "µM"}, {"measurement": "IC50", "setting": "[3]", "result": "> 50", "unit": "µM"}, {"measurement": "IC50", "setting": "[4]", "result": 0.21, "unit": "µM"}, {"measurement": "IC50", "setting": "KB 3-1", "result": 0.005, "unit": "µM"}]}
